Reference: ChEMBL document CHEMBL6134900 (J Med Chem, 2025)
Active and inactive are the calls of the source. No cut-off for these calls is given here.

Legend:
[1] = Drug concentration in CRBN I391V mutant mouse plasma at 10 mg/kg, po administered once daily for 3 days and measured at 24 hrs post last dose; type: ADME, organism-based; conditions: time 3 day
Outline: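 Oral dosing once daily for 3 days: 5–80 mg/kg in C57BL/6 mice, 10–80 mg/kg in CrbnI391V mice. Euthanized 24 h after last dose. Plasma drug level measured. Spleen SMARCA2 by Western blot against actin loading control, relative to vehicle.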

[2] = molecular target: Transcriptional coactivator YAP1 (Homo sapiens) (UniProt P46937); assay: Induction of YAP1 phosphorylation at S109 residue in human H322 cells harboring SMARCA4 mutant at 1 uM incubated for 96 hrs by immunoblot analysis; type: cell-based; conditions: filed as activator
[3] = Drug metabolism in mouse liver microsomes assessed as N-dealkylation mediated 2-(6-amino-5-(4-(3-fluoro-4-(piperazin-1-yl)benzyl)piperazin-1-yl)pyridazin-3-yl)phenol metabolite formation at 10 uM incubated for 60 mins by LC-UV-HRMS analysis; type: ADME, Microsome; conditions: 1 h
Outline: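 Compound at 10 μM incubated with mouse liver microsomes at 37 °C for 60 min. Metabolites detected by LC-UV-HRMS, structures proposed from MS and MS2 data, and each metabolite given as a percentage.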

[4] = molecular target: T1, Protein cereblon/SWI/SNF-related matrix-associated actin-dependent regulator of chromatin subfamily A member 2 (Homo sapiens, UniProt P51531+Q96SW2); assay: PROTAC activity at CRBN/SMARCA2 in human H322 cells harboring SMARCA4 mutant assessed as induction of SMARCA2 degradation at 0.1 uM in presence of MLN4924 by immunoblot analysis; type: cell-based
[5] = molecular target: T1, Protein cereblon/SWI/SNF-related matrix-associated actin-dependent regulator of chromatin subfamily A member 2; assay: PROTAC activity at CRBN/SMARCA2 in human NCI-H1792 cells harboring wild type SMARCA4 assessed as reduction in SMARCA2 protein level at 20 nM incubated for 24 hrs by TMT mass spectrometric analysis; type: cell-based
[6] = Toxicity in female athymic nude mouse xenografted with human HCC515 cells harboring SMARCA4 mutant assessed as change in body weight at 5 mg/kg, po administered once daily via gavage for 19 days relative to control; type: organism-based; conditions: in vivo, 456 h, time 19 day
Outline: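 Cells (H1568 2 × 10^6, H2023 10 × 10^6, HCC515 5 × 10^6) in PBS:Matrigel 1:1, 200 μL, injected subcutaneously into flanks of 6–8-week-old females. Randomized at mean tumor volume 60 mm3 (H1568) or <200 mm3 (others). Dosed in 0.5% methylcellulose + 0.2–1% Tween-80, sonicated on ice. Caliper tumor volume and body weight tracked, mean ± SEM.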

[7] = In vivo PROTAC activity at CRBN/SMARCA2 in female athymic nude mouse xenografted with human NCI-H2030 cells harboring SMARCA4 mutant assessed as SMARCA2 degradation at 5 mg/kg, po administered once daily via gavage for 17 days by Western blotting analysis relative to control; type: functional; conditions: time 17 day
Outline: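 H2030 cells (10 × 10^6, PBS/Matrigel 1:1) implanted subcutaneously in the flank of female nude mice. Randomised below 200 mm3. 5 mg/kg or vehicle given by oral gavage once daily for 17 days in 10% DMSO/40% PEG300/1% Tween-80/49% saline. Tumours collected 24 h after dosing. SMARCA2 measured by Western blot against β-actin, relative to vehicle.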

Sequence of Transcriptional coactivator YAP1 (Homo sapiens) (P46937 whole entry): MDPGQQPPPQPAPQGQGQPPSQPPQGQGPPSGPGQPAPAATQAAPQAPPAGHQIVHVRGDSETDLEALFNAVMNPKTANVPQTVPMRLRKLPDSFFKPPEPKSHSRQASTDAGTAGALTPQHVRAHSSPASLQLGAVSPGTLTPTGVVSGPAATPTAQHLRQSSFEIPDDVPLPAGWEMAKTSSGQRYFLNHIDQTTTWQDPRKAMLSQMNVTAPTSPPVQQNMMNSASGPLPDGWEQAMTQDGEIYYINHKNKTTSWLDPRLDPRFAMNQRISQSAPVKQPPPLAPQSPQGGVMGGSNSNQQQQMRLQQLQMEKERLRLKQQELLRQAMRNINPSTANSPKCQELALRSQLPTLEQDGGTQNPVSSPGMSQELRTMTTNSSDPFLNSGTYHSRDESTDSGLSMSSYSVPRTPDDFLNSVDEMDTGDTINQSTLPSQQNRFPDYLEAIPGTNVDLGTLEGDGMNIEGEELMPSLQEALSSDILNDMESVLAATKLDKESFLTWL

SMILES | concentration at 72 h [1] [nM] | Activity [2] | Drug metabolism [3] | Activity [4] | Activity [5] | Activity [6] [%] | Activity [7] [%]
Nc1nnc(-c2ccccc2O)cc1N1CCN(Cc2ccc(N3CCC(CN4CCN(c5ccc6c(c5)C(=O)N(C5CCC(=O)NC5=O)C6=O)CC4)CC3)c(F)c2)CC1 (configuration not stated) | 1000 | Active |  |  |  |  | 
Nc1nnc(-c2ccccc2O)cc1N1CCN(Cc2ccc(N3CCN(CCOc4cccc5c4C(=O)N(C4CCC(=O)NC4=O)C5=O)CC3)c(F)c2)CC1 (configuration not stated) |  |  | metabolite_detected | inactive | Active | < 20 | 40
